Where a SMILES comes first, the peptide text is derived from it. [ ]: non-standard residue; d: D form. The star is where a group is joined. Adenosine(5'-uronoyl) = Nc1ncnc2c1ncn2[C@@H]1O[C@H](C(=O)*)[C@@H](O)[C@H]1O; Ahx = NCCCCCC(=O)O
How the values were obtained:
[1] = target: RAC-alpha serine/threonine-protein kinase (Homo sapiens) (UniProt P31749); experiment: Inhibition of AKT1 at 100 nM relative to control
Outline: (§1)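 Activity is expressed as percent inhibition versus control incubations lacking inhibitor. Values are means of duplicate determinations.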

[2] = target: T1, cAMP-dependent protein kinase catalytic subunit alpha (Homo sapiens, UniProt P17612); conditions: 100 nM
[3] = target: T2, RAC-gamma serine/threonine-protein kinase (Homo sapiens, UniProt Q9Y243); experiment: Inhibition of PKBgamma using 100 uM ATP and 30 uM TAMRA-kemptide substrate by fluorometric TLC assay
T2 sequence (Q9Y243 whole entry): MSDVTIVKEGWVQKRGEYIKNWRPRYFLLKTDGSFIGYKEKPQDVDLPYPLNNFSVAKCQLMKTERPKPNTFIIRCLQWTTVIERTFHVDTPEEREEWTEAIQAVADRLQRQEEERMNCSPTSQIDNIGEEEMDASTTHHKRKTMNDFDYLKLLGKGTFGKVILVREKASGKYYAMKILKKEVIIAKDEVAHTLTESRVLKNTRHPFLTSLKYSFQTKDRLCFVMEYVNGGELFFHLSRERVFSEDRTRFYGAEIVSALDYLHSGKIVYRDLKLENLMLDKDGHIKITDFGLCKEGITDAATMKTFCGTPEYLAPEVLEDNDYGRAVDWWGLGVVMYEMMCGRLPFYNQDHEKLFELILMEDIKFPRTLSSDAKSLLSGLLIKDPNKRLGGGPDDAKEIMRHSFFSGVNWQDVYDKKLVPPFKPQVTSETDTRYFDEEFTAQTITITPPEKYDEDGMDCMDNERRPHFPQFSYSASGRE

[4] = target: Serine/threonine-protein kinase Chk2 (Homo sapiens) (UniProt O96017); experiment: Inhibition of CHK2 at 100 nM relative to control; outline: as §1
[5] = target: RAC-beta serine/threonine-protein kinase (Homo sapiens) (UniProt P31751); experiment: Inhibition of AKT2 at 100 nM relative to control; outline: as §1
[6] = target: Serine/threonine-protein kinase pim-1 (Homo sapiens) (UniProt P11309); experiment: Inhibition of PIM1 at 100 nM relative to control; outline: as §1
[7] = target: T1, cAMP-dependent protein kinase catalytic subunit alpha; experiment: Inhibition of PKA catalytic subunit alpha using 100 uM ATP and 30 uM TAMRA-kemptide substrate by fluorometric TLC assay
[8] = target: Protein kinase C eta type (Homo sapiens) (UniProt P24723); experiment: Inhibition of PKCeta at 100 nM relative to control; outline: as §1
[9] = target: 5'-AMP-activated protein kinase subunit beta-1 (Homo sapiens) (UniProt Q9Y478); experiment: Inhibition of AMPKbeta1 at 100 nM relative to control; outline: as §1
[10] = target: Protein kinase C delta type (Homo sapiens) (UniProt Q05655); experiment: Inhibition of PKCdelta at 100 nM relative to control; outline: as §1
[11] = target: T2, RAC-gamma serine/threonine-protein kinase; conditions: 100 nM
[12] = target: Glycogen synthase kinase-3 beta (Homo sapiens) (UniProt P49841); experiment: Inhibition of GSK3-beta at 100 nM relative to control; outline: as §1
[13] = target: Protein kinase C gamma type (Homo sapiens) (UniProt P05129); experiment: Inhibition of PKCgamma at 100 nM relative to control; outline: as §1
[14] = target: Ribosomal protein S6 kinase alpha-4 (Homo sapiens) (UniProt O75676); experiment: Inhibition of MSK2 at 100 nM relative to control; outline: as §1
[15] = target: Serine/threonine-protein kinase Chk1 (Homo sapiens) (UniProt O14757); experiment: Inhibition of CHK1 at 100 nM relative to control; outline: as §1
[16] = target: Serine/threonine-protein kinase PAK 3 (Homo sapiens) (UniProt O75914); experiment: Inhibition of PAK3 at 100 nM relative to control; outline: as §1
Sequence of Serine/threonine-protein kinase PAK 3 (Homo sapiens) (O75914 whole entry, looked up): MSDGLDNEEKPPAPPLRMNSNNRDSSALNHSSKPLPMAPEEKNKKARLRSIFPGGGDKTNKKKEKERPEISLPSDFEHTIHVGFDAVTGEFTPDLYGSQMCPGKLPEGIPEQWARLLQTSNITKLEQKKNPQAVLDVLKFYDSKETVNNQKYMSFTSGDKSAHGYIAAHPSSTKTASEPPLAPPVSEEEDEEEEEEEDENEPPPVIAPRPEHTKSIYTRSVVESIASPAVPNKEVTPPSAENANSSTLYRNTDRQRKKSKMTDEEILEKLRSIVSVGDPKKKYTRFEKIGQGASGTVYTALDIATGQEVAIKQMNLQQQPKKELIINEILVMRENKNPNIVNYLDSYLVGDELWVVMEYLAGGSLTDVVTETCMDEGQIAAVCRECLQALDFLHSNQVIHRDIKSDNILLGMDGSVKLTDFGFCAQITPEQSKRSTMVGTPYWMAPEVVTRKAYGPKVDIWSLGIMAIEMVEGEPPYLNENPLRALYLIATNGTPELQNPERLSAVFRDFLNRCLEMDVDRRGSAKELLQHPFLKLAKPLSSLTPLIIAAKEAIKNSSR

[17] = target: Calcium/calmodulin-dependent protein kinase type II subunit alpha (Homo sapiens) (UniProt Q9UQM7); experiment: Inhibition of CaMK2alpha at 100 nM relative to control; outline: as §1
[18] = target: Ribosomal protein S6 kinase alpha-2 (Homo sapiens) (UniProt Q15349); experiment: Inhibition of RSK3 at 100 nM relative to control; outline: as §1
[19] = target: CDK2/Cyclin A1 (Homo sapiens) (UniProt P24941+P78396); experiment: Inhibition of Cdk2/cyclin A at 100 nM relative to control; format: protein-complex assay; outline: as §1
[20] = target: Ribosomal protein S6 kinase alpha-5 (Homo sapiens) (UniProt O75582); experiment: Inhibition of MSK1 at 100 nM relative to control; outline: as §1
[21] = target: Serine/threonine-protein kinase Sgk2 (Homo sapiens) (UniProt Q9HBY8); experiment: Inhibition of SGK2 at 100 nM relative to control; outline: as §1
Sequence of Serine/threonine-protein kinase Sgk2 (Homo sapiens) (Q9HBY8 whole entry): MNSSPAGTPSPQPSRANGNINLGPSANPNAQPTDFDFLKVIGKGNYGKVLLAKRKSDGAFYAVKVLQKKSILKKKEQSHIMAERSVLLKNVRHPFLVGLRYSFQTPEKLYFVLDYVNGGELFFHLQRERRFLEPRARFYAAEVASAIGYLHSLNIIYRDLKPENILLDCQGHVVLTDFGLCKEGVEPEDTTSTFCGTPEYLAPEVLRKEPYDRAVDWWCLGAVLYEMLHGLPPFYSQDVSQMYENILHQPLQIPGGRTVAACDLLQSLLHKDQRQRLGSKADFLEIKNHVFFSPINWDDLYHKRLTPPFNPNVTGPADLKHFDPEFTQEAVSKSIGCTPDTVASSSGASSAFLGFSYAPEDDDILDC

[22] = target: 5'-AMP-activated protein kinase subunit gamma-1 (Homo sapiens) (UniProt P54619); experiment: Inhibition of AMPKgamma1 at 100 nM relative to control; outline: as §1
[23] = target: cGMP-dependent protein kinase 2 (Homo sapiens) (UniProt Q13237); experiment: Inhibition of PKG2 at 100 nM relative to control; outline: as §1
[24] = target: Glycogen synthase kinase-3 alpha (Homo sapiens) (UniProt P49840); experiment: Inhibition of GSK3alpha at 100 nM relative to control; outline: as §1
[25] = target: Serine/threonine-protein kinase Sgk1 (Homo sapiens) (UniProt O00141); experiment: Inhibition of SGK1 at 100 nM relative to control; outline: as §1
[26] = target: Protein kinase C iota type (Homo sapiens) (UniProt P41743); experiment: Inhibition of PKCiota at 100 nM relative to control; outline: as §1
Sequence of Protein kinase C iota type (Homo sapiens) (P41743 whole entry): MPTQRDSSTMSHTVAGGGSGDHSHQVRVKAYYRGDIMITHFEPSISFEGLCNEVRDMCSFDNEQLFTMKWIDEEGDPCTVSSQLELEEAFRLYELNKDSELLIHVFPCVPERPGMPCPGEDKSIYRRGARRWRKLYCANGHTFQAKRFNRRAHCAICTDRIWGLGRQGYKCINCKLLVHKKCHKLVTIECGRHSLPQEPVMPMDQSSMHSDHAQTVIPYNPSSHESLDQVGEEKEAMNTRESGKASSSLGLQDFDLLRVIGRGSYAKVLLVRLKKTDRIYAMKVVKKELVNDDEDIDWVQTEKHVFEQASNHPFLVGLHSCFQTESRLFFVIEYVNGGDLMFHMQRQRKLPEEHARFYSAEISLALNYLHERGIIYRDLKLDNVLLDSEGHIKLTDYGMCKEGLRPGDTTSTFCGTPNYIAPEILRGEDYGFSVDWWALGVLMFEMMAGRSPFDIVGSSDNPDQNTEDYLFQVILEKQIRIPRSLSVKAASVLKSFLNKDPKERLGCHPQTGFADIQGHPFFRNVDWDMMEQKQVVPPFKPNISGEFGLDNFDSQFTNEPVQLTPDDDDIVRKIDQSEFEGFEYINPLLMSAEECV

[27] = target: Protein kinase C alpha type (Homo sapiens) (UniProt P17252); experiment: Inhibition of PKCalpha at 100 nM relative to control; outline: as §1
[28] = target: Maternal embryonic leucine zipper kinase (Homo sapiens) (UniProt Q14680); experiment: Inhibition of MELK at 100 nM relative to control; outline: as §1
[29] = target: 5'-AMP-activated protein kinase catalytic subunit alpha-1 (Homo sapiens) (UniProt Q13131); experiment: Inhibition of AMPKalpha1 at 100 nM relative to control; outline: as §1
[30] = target: Rho-associated protein kinase 1 (Homo sapiens) (UniProt Q13464); experiment: Inhibition of ROCK1 at 100 nM relative to control; outline: as §1
[31] = target: cAMP-dependent protein kinase catalytic subunit PRKX (Homo sapiens) (UniProt P51817); conditions: 100 nM
[32] = target: Serine/threonine-protein kinase D1 (Homo sapiens) (UniProt Q15139); experiment: Inhibition of PKCmu at 100 nM relative to control; outline: as §1
[33] = target: Protein kinase C theta type (Homo sapiens) (UniProt Q04759); experiment: Inhibition of PKCtheta at 100 nM relative to control; outline: as §1
[34] = target: Serine/threonine-protein kinase PAK 6 (Homo sapiens) (UniProt Q9NQU5); experiment: Inhibition of PAK6 at 100 nM relative to control; outline: as §1
[35] = target: Calcium/calmodulin-dependent protein kinase type II subunit beta (Homo sapiens) (UniProt Q13554); experiment: Inhibition of CaMK2beta at 100 nM relative to control; outline: as §1
[36] = target: Protein kinase C beta type (Homo sapiens) (UniProt P05771); experiment: Inhibition of PKCbeta1 at 100 nM relative to control; outline: as §1
Sequence of Protein kinase C beta type (Homo sapiens) (P05771 2-671 limits assumed): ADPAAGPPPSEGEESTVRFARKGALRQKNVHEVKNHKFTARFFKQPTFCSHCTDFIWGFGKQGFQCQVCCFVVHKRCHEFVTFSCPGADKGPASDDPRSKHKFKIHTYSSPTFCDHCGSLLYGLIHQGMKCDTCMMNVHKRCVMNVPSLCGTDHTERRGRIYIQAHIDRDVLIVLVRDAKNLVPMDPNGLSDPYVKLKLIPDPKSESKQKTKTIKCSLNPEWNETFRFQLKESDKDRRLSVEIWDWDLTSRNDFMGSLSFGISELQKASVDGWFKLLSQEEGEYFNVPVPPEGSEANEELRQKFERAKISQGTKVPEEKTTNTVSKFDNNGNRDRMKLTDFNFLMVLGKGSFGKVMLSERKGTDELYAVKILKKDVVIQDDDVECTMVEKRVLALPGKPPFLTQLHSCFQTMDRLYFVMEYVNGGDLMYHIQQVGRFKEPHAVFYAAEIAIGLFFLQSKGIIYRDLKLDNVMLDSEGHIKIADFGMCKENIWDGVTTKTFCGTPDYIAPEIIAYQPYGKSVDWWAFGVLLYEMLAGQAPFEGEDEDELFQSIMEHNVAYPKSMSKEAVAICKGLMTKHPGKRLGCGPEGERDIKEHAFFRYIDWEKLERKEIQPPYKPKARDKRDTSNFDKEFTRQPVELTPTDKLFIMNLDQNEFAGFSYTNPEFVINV

[37] = target: Rho-associated protein kinase 2 (Homo sapiens) (UniProt O75116); conditions: 100 nM
[38] = target: Serine/threonine-protein kinase D3 (Homo sapiens) (UniProt O94806); experiment: Inhibition of PKD3 at 100 nM relative to control; outline: as §1
[39] = target: Serine/threonine-protein kinase pim-2 (Homo sapiens) (UniProt Q9P1W9); experiment: Inhibition of PIM2 at 100 nM relative to control; outline: as §1
[40] = target: Aurora kinase A (Homo sapiens) (UniProt O14965); experiment: Inhibition of Aurora A at 100 nM relative to control; outline: as §1
Sequence of Aurora kinase A (Homo sapiens) (O14965 whole entry): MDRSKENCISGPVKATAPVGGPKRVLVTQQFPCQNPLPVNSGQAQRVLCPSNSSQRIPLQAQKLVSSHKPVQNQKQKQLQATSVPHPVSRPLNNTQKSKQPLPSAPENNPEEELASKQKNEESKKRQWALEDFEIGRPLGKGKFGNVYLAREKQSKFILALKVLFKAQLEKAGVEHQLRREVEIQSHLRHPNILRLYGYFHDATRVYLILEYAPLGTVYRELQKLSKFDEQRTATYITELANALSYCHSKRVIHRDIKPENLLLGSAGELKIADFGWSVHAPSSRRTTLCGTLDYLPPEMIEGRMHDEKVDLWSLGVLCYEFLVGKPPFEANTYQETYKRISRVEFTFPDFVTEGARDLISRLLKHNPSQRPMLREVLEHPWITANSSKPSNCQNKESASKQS

[41] = target: Ribosomal protein S6 kinase alpha-1 (Homo sapiens) (UniProt Q15418); experiment: Inhibition of RSK1 at 100 nM relative to control; outline: as §1
Sequence of Ribosomal protein S6 kinase alpha-1 (Homo sapiens) (Q15418 whole entry): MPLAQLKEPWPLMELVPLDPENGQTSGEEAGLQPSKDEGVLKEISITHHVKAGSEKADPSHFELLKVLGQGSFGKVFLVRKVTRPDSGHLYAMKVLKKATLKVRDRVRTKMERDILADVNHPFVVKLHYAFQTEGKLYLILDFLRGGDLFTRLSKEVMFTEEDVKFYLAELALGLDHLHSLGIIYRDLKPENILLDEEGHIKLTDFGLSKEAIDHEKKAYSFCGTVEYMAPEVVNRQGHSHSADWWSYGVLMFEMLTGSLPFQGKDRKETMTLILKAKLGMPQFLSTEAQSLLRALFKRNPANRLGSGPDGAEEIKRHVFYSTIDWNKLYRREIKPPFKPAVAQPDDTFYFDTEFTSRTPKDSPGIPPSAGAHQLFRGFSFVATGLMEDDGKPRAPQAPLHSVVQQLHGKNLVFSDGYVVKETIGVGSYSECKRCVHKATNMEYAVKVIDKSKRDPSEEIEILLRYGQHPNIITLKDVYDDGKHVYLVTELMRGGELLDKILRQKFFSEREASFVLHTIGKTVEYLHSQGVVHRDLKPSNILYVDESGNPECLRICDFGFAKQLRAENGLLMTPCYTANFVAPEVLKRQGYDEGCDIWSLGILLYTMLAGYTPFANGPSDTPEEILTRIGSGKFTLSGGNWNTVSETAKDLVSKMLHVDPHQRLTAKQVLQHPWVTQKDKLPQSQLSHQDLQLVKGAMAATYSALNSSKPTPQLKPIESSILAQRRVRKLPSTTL

Sequence of RAC-alpha serine/threonine-protein kinase (Homo sapiens) (P31749 whole entry): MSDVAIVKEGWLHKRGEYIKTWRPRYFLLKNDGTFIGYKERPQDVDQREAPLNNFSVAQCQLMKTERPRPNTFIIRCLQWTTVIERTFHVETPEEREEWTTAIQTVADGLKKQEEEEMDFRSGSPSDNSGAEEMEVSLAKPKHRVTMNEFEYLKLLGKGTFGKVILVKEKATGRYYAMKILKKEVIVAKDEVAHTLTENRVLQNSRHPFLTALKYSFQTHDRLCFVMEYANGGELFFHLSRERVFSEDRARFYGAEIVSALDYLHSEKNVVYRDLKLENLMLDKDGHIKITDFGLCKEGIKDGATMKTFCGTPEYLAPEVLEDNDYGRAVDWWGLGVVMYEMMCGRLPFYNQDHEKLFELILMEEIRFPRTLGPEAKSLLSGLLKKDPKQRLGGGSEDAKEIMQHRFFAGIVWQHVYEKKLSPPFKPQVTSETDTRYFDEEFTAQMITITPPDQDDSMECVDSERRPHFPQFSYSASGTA

## N=C(N)NCCC[C@@H](NC(=O)[C@@H](CCCNC(=N)N)NC(=O)[C@@H](CCCNC(=N)N)NC(=O)[C@@H](CCCNC(=N)N)NC(=O)[C@@H](CCCNC(=N)N)NC(=O)[C@@H](CCCNC(=N)N)NC(=O)CCCCCNC(=O)[C@@H](CCCCN)NC(=O)CCCCCNC(=O)[C@H]1O[C@@H](n2cnc3c(N)ncnc32)[C@H](O)[C@@H]1O)C(N)=O ({Adenosine(5'-uronoyl)-Ahx}-[dK][Ahx][dR][dR][dR][dR][dR][dR]-NH2)
[1]
  inhibition: 89%
[2]
  inhibition: 104%
[3]
  IC50: 14.6 nM
[4]
  inhibition: 62%
[5]
  inhibition: 62%
[6]
  inhibition: 96%
[7]
  IC50: 5.32 nM
[8]
  inhibition: 106%
[9]
  inhibition: 51%
[10]
  inhibition: 97%
[11]
  inhibition: 87%
[12]
  inhibition: 16%
[13]
  inhibition: 107%
[14]
  inhibition: 109%
[15]
  inhibition: 88%
[16]
  inhibition: 74%
[17]
  inhibition: 5%
[18]
  inhibition: 99%
[19]
  inhibition: 0%
[20]
  inhibition: 105%
[21]
  inhibition: 76%
[22]
  inhibition: 51%
[23]
  inhibition: 16%
[24]
  inhibition: 16%
[25]
  inhibition: 89%
[26]
  inhibition: 34%
[27]
  inhibition: 94%
[28]
  inhibition: 84%
[29]
  inhibition: 51%
[30]
  inhibition: 105%
[31]
  inhibition: 104%
[32]
  inhibition: 54%
[33]
  inhibition: 97%
[34]
  inhibition: 81%
[35]
  inhibition: 16%
[36]
  inhibition: 97%
[37]
  inhibition: 104%
[38]
  inhibition: 55%
[39]
  inhibition: 79%
[40]
  inhibition: 10%
[41]
  inhibition: 98%

From ChEMBL document CHEMBL1139385, “Structural analysis of ARC-type inhibitor (ARC-1034) binding to protein kinase A catalytic subunit and rational design of bisubstrate analogue inhibitors of basophilic protein kinases” (J Med Chem, 2009)
